# From the RNAGym collection of RNA variant scans (doi:10.1038/s41586-018-0170-7)
# B1: tRNA (parent)
# chain: GUUCCGUUGGCGUAAUGGUAACGCGUCUCCCUCCUAAGGAGAAGACUGCGGGUUCGAGUCCCGUACGGAACG
# Variants of: B1
# Test: yeast fitness, log relative to wild type (ln ratio); higher = fitter; tRNA-Arg(CCU), competitive growth, 37 C, 1 M NaCl
# Method in brief: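 BY4742 cells without the chromosomal tRNA-Arg(CCU) gene carried a combinatorial variant library on a HIS3 centromeric plasmid, from two independent transformations. After 4 generations in SC-HIS at 30 °C, pools spent ~6.5 generations (~26.5 h) in SC-HIS 1M NaCl at 37 °C, giving three outputs per input, and 125 bp paired-end Illumina reads counted the variants. Fitness is the natural log of each genotype's generations over the wild type's, with generations taken as OD-scaled log2 output/input frequency weighted by inverse variance across replicates.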
row,Variant,yeast fitness (ln)
1,G6U C46U C66U A70G,-0.153
2,G1A G6A A43C C46U A70U C71U,-0.191
3,G6A C46U,-0.0181
4,G1A U2C C27U A43C C71U,-0.0487
5,G6U A70U,-0.0758
6,G1A U2G A69G A70G,-0.118
7,G1A G6U C46U C71U,-0.183
8,G1A G6A A43C C46U A70G,-0.188
9,U2G G6A C27U C66U A69G A70G,-0.243
10,U2G G6A C27U A69G A70U C71U,-0.383
11,U2G C27U A43C A69G A70G C71U,-0.204
12,G6U C27U A43C A70G,-0.282
13,G1A U2G G6U C27U C66U A69G A70U,-0.307
14,G1A U2C G6A C27U C66U A69G A70G C71U,-0.0671
15,U2C G6A C27U A43C C66A A70G C71U,-0.0895
16,U2G G6A A43C C66U A70G,-0.147
17,U2G G6A A43C C66U A70U,-0.0213
18,G1A C46U A69G A70G C71U,-0.0298
19,C27U A69G A70U C71U,-0.294
20,G6A C46U A69G A70G,-0.18
21,G1A G6A C27U C46U C66U A69G A70G,-0.338
22,G1A U2G G6A C27U A43C C46U,-0.242
23,G1A C27U A43C C46U A70U C71U,-0.29
24,U2G G6A C27U A43C C46U C66A,-0.189

row,Variant,yeast fitness (ln)
1,U2G G6A C27U A43C C46U C66U,-0.102
2,G1A G6A A69G A70G C71U,-0.178
3,G1A U2G G6A C27U C46U A69G A70G C71U,-0.332
4,G6A A43C C46U C66A A70U C71U,-0.312
5,U2G C27U A43C C46U C66U,-0.146
6,G1A U2G A43C C66U A69G A70U C71U,-0.472
7,G6U A43C,-0.132
8,U2G G6U A43C C66U A70U,-0.279
9,G1A U2C C46U C66A A69G A70G C71U,-0.273
10,G1A U2G C27U C46U C66U A70G,-0.167
11,G6A A43C C46U C66A A69G A70G C71U,-0.207
12,U2G G6U C27U A43C C66U A69G A70U C71U,-0.411
13,G1A U2C G6U C46U A69G A70G C71U,-0.15
14,G1A U2G G6U C27U C46U A69G C71U,-0.26
15,G1A U2G G6A A69G A70U C71U,-0.331
16,U2G C27U A43C C66U A70G C71U,-0.331
17,C46U C66A A69G C71U,-0.0675
18,G1A U2G G6A C66U A70G,-0.142
19,G1A U2G G6U C27U C66U C71U,-0.522
20,G1A C27U A70U,-0.112
21,G1A C27U A70G,-0.163
22,G6A C27U A43C C46U A70U,-0.139
23,G1A G6U C27U C66A A70G C71U,-0.531
24,C46U C66A C71U,-0.0724

row,Variant,yeast fitness (ln)
1,G1A C27U C46U A70G C71U,-0.0653
2,G1A G6A C66U A69G A70U C71U,-0.266
3,G6A A43C C46U C66U,-0.00855
4,C27U A43C C66A A69G A70G,-0.181
5,G6A C27U C46U A69G A70U C71U,-0.331
6,U2G G6U C27U C66A A69G A70U,-0.0809
7,U2C G6A C46U C66U A69G A70U C71U,-0.419
8,G1A G6U A69G A70G,-0.198
9,U2C G6U A43C C66U A70G,-0.279
10,C66A A69G C71U,-0.108
11,U2C G6A A43C A69G A70U C71U,-0.279
12,G1A U2C G6A C27U A43C C46U C66U A70G,-0.155
13,U2G G6U C27U A43C C46U A70G,-0.208
14,A43C C66A A70U,-0.0764
15,A43C C66A A70G,-0.0269
16,U2G G6U C46U A69G A70U C71U,-0.311
17,G6U A69G A70G C71U,-0.282
18,U2G C46U C66U A69G A70U C71U,-0.349
19,G1A G6U A43C C66A A70G,-0.135
20,G1A G6U C66U,-0.126
21,U2C C27U A43C A69G A70G,-0.0551
22,G1A U2C G6U A70G C71U,-0.0526
23,G1A C27U A43C A69G A70G,-0.303
24,G1A U2C C66A A70U C71U,-0.0883

row,Variant,yeast fitness (ln)
1,U2G C27U A43C C46U C66U A70G C71U,-0.231
2,U2C G6A C27U C46U A69G A70U,-0.152
3,G1A U2C G6A C27U C66U A70U,-0.141
4,G1A U2G G6A C27U A43C C46U C66U A69G A70G C71U,-0.433
5,U2G C66A A69G A70U C71U,-0.291
6,U2C G6U A43C C66A A69G A70G,-0.029
7,U2C G6A C66U A70G,-0.00663
8,A43C C46U A69G A70G C71U,-0.0835
9,C27U C46U C66U C71U,-0.376
10,G6A C27U C66U A70G C71U,-0.249
11,G1A A43C C46U A69G A70G,-0.104
12,U2G G6A C27U A43C C46U C71U,-0.134
13,G1A U2C G6U C27U A69G A70G C71U,-0.22
14,G1A U2G A43C C46U C66A A70U,-0.125
15,U2C G6A C46U C66U A69G A70U,-0.138
16,G1A U2G G6A C27U A43C,-0.235
17,U2G C27U A43C C46U A69G C71U,-0.193
18,G1A G6A C27U A43C C46U C66U A70G C71U,-0.338
19,G1A A43C C66A A70G C71U,-0.164
20,G6A C66A A69G A70G,-0.159
21,G1A U2C G6U C27U C46U A70U C71U,-0.13
22,G1A U2G G6A C27U A43C C66U A69G A70U,-0.387
23,G1A U2G G6U A43C C46U C66A A69G A70U,-0.256
24,G1A U2G A43C A70G,-0.108

row,Variant,yeast fitness (ln)
1,G1A A43C C66U C71U,-0.289
2,G1A G6U C27U C66U A70U,-0.274
3,U2C G6U C27U A43C C46U C66U A69G A70G,-0.256
4,U2G C27U A69G A70G C71U,-0.178
5,G1A G6A C27U A43C C46U C66A A70G C71U,-0.293
6,G6U A43C C46U C66A A70G,-0.0224
7,G1A U2G C46U A69G A70U,-0.238
8,G1A U2G C46U A70U,-0.115
9,G6A C27U A69G C71U,-0.243
10,U2G G6U C27U C46U C66U A70G C71U,-0.261
11,G6A C27U A43C C66U A70U,-0.169
12,U2C G6U C46U C66U A70G C71U,-0.0117
13,U2G G6U C66U A70U C71U,-0.303
14,U2C C46U C66A A70U,0.075
15,G1A U2G G6U C27U A43C C46U,-0.363
16,U2G G6U C27U A70G C71U,-0.285
17,U2C G6A A43C C46U C66U A69G A70G,-0.00874
18,U2C G6U A43C C66U A69G A70G,-0.31
19,U2C G6U C27U A69G A70G,-0.191
20,U2C G6A C27U A43C C46U A70G,-0.133
21,G6A C27U C46U C66A A70G,-0.218
22,G1A U2G G6A A43C C66U A70U C71U,-0.443
23,U2G G6A C27U A43C C46U C66A A69G C71U,-0.283
24,G1A G6A C27U A43C A70U C71U,-0.314

row,Variant,yeast fitness (ln)
1,G6A C66A C71U,-0.0747
2,G1A C27U A43C C46U A70G,-0.147
3,G1A U2C G6A A43C C46U C66U A69G A70G C71U,-0.0138
4,U2C G6U C46U C71U,-0.0792
5,A43C C46U A70U C71U,-0.131
6,G6A C46U C66U A70G,-0.0166
7,G1A C27U C46U C66A A69G A70U C71U,-0.411
8,U2C G6U C27U A43C C46U C66A A69G A70G,-0.051
9,G6U C27U A43C C66A A69G A70G C71U,-0.338
10,U2C G6A C27U C66A A70U C71U,-0.269
11,G1A G6U C27U C46U C66A A70U,-0.249
12,U2G C27U C46U A70G C71U,-0.216
13,U2C G6A C27U C46U C66U A70U C71U,-0.174
14,C27U C46U C66A,-0.0465
15,C27U C46U C66U,-0.0577
16,G1A U2G A43C C66U A70G C71U,-0.22
17,U2G G6U C27U A43C C66A C71U,-0.39
18,U2C G6U C27U C46U C66U A69G A70U,-0.218
19,G1A U2C G6A A70G,-0.0946
20,G6A A43C C66U A70U,-0.204
21,A43C C66A A69G A70U,-0.153
22,C27U C46U A69G,-0.0243
23,U2G,-0.0125
24,U2C,0.0175

row,Variant,yeast fitness (ln)
1,U2C C27U A43C C46U C66U A69G A70U C71U,-0.46
2,G1A U2G C27U A69G,-0.145
3,G1A U2C A69G A70G,-0.0537
4,G1A G6A A43C C66U A70U,-0.374
5,G1A G6A A43C C66U C71U,-0.144
6,G1A C27U C46U A69G A70G C71U,-0.16
7,G1A A43C C66U A70U,-0.21
8,A43C C46U C66A A69G C71U,-0.26
9,G1A U2G G6U C27U A43C C46U A70G,-0.387
10,G1A C46U A69G A70G,-0.127
11,U2C G6A A43C C46U A70U,-0.0234
12,G6U C27U C66A A70U C71U,-0.29
13,G6A C27U A43C C46U A69G C71U,-0.344
14,U2G G6A C27U C46U A69G A70U C71U,-0.368
15,U2G G6U C27U A43C C46U A70G C71U,-0.295
16,U2G C66U A69G A70G C71U,-0.204
17,A43C C66U A69G A70G,-0.166
18,G1A G6A A43C C46U C66U A70G C71U,-0.338
19,G1A U2G G6A C27U A43C C71U,-0.357
20,U2C G6A A43C C66U A69G A70G C71U,-0.072
21,U2C G6U A69G A70G C71U,-0.325
22,G1A G6A A43C A69G A70G,-0.301
23,G1A U2G C66U A70G,-0.161
